Published values of several laboratories.
Target: SRSF protein kinase 2 (SRPK2, Homo sapiens, UniProt P78362)

SMILES | effect on | method | concentration | remaining binding
COc1cnc(Nc2cccc(S(N)(=O)=O)c2)nc1N1CCN(c2ccccc2)CC1 | binding | competition with immobilised ligand | 1 µM | 87%
F[C@@H]1CCN(c2nccc(-c3cnn4ncccc34)n2)C1 | binding |  | 1 µM | 80%
C[C@@H]1CN(c2cc(-c3nn(C)c4ccc(OC5(C)CC5)cc34)ncn2)C[C@H](C)O1 | cell-free assay | competition with immobilised ligand | 1 µM | 88%
CN(CCCC(F)(F)F)c1nccc(-c2cnn3ncccc23)n1 | binding |  | 1 µM | 100%
O=C(NCC1CCOCC1)c1n[nH]cc1NC(=O)c1c(F)cccc1F | binding | competition with immobilised ligand | 1 µM | 84%
O=C(NCCCN1CCOCC1)c1ccc(Nc2ncc(Cl)c(-c3ccc(Cl)s3)n2)cc1 | binding | competition with immobilised ligand | 1 µM | 75%
C[C@@H](c1ccc(-n2cnc3c(N)ncnc32)cc1)N1CCc2nn(C)c(Cc3ccccc3)c2C1=O | binding | competition with immobilised ligand | 0.1 µM | 83%
CC(=O)C1=C(C)N(c2cccc(C(F)(F)F)c2)C(=O)N[C@@H]1c1ccc(C#N)nc1 | cell-free assay | competition with immobilised ligand | 1 µM | 100%
C[C@@H]1CCN(c2nccc(-c3cnn4ncccc34)n2)C1 | binding |  | 1 µM | 100%
O=C(c1ccc(Nc2nccc(-c3cc4ccccc4s3)n2)cc1)N1CCC(N2CCCC2)CC1 | binding | competition with immobilised ligand | 1 µM | 92%
Cc1cnn2ncc(-c3ccnc(N(C)C)n3)c2c1 | binding |  | 1 µM | 100%
CC1=C(C#N)C(c2ccc3c(c2)c(NC(=O)c2ccccc2C)nn3C)C(C#N)=C(C)N1 | cell-free assay | competition with immobilised ligand | 1 µM | 88%
N[C@@H]1CCN(c2nccc(-c3cnn4ncccc34)n2)C1 | binding |  | 1 µM | 100%
O=C(NCCCN1CCOCC1)c1ccc(Nc2nccc(-c3cc4ccccc4s3)n2)cc1 | binding | competition with immobilised ligand | 1 µM | 99%
CN(C)c1nccc(-c2cnc3ncccn23)n1 | binding |  | 1 µM | 100%
N#Cc1ccc(Nc2ccc3[nH]c(=O)[nH]c3c2)c(Cl)c1 | cell-free assay | competition with immobilised ligand | 1 µM | 100%
CNC(=O)[C@@H]1CC[C@@H](n2c(-c3ccc4cnccc4c3)nc3ccc(C(=O)NCc4cccc(C(N)=O)c4)cc32)C1 | binding | competition with immobilised ligand | 1 µM | 100%
Cc1nc(N2CC[C@@H](O)C2)ncc1-c1cc(C(F)(F)F)cc2[nH]ncc12 | binding | competition with immobilised ligand | 1 µM | 100%
C=CC(=O)N1CCC(C(=O)NCC(=O)N2CCN(c3nc(-c4cnc(N)nc4C(F)F)nc(N4CCOCC4)n3)CC2)CC1 | binding | competition with immobilised ligand | 1 µM | 100%
O=C(N1CCS(=O)(=O)CC1)N1C[C@H](c2ccc(OC(F)(F)F)cc2)C[C@H](c2nc(C3CC3)no2)C1 | cell-free assay | competition with immobilised ligand | 1 µM | 100%
FC(F)(F)Oc1cccc(-c2cnc3ccc(-c4ccncc4)nn23)c1 | binding | competition with immobilised ligand | 5 µM | 66%
